Values after ≈ are worked out from the molar mass of the structure shown. Active and inactive are the calls of the source. The rule behind the calls is not given here.
Assays:
Format in all cases: functional
Bacillus mycoides = assay: Antibacterial activity against Bacillus mycoides DSMZ 274 at 50 mg/ml after 24 hrs by agar diffusion test; details: for zone of inhibition at 50000 µg/mL: DSMZ 274, 24 h, read-out: DIZ
In short: (§1)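 Agar diffusion: wells in agar filled with […] DMSO solution of compound at various concentrations; diameter of clear zone around application point measured. Bacteria grown 24 h at 37 °C on nutrient agar. Compounds first screened at 50 mg/ml; those active then tested at lower concentrations. Bracketed value = lowest concentration (mg/ml) giving zone >11 mm, reported only if activity retained at ≤1.25 mg/ml.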

Escherichia coli = assay: Antibacterial activity against Escherichia coli ATCC 8739 at 50 mg/ml after 24 hrs by agar diffusion test; details: for zone of inhibition at 50000 µg/mL: ATCC 8739, 24 h, read-out: DIZ; in short: as §1
Bacillus subtilis = assay: Antibacterial activity against Bacillus subtilis ATCC 6633 at 50 mg/ml after 24 hrs by agar diffusion test; details: for zone of inhibition at 50000 µg/mL: ATCC 6633, 24 h, read-out: DIZ; in short: as §1
Acinetobacter johnsonii = assay: Antibacterial activity against Acinetobacter johnsonii ATCC 17909 at 50 mg/ml after 24 hrs by agar diffusion test; details: for zone of inhibition at 50000 µg/mL: ATCC 17909, 24 h, read-out: DIZ; in short: as §1
Bacillus = assay: Antibacterial activity against Bacillus idosus B 241 at 50 mg/ml after 24 hrs by agar diffusion test; details: for zone of inhibition at 50000 µg/mL: B 241, 24 h, read-out: DIZ; in short: as §1
Saccharomyces cerevisiae = assay: Antifungal activity against Saccharomyces cerevisiae ATCC 9763 at 50 mg/ml after 72 hrs by agar diffusion test; details: for zone of inhibition at 50000 µg/mL: ATCC 9763, 72 h, read-out: DIZ
In short: (§2)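 Agar diffusion: yeasts grown on yeast peptone dextrose agar and fungi on potato dextrose agar. Wells are filled with […] of compound solution in DMSO at various concentrations, and the clear-zone diameter is measured. Bracketed values give the lowest concentration (mg/ml) that produces a zone >11 mm. A first screen is run at 50 mg/ml.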

Micrococcus luteus [1] = assay: Antibacterial activity against Micrococcus luteus ATCC 9631 at 50 mg/ml after 24 hrs by agar diffusion test; details: for zone of inhibition at 50000 µg/mL: ATCC 9631, 24 h, read-out: DIZ; in short: as §1
Priestia megaterium = assay: Antibacterial activity against Bacillus megaterium NRRL 1353895 at 50 mg/ml after 24 hrs by agar diffusion test; details: for zone of inhibition at 50000 µg/mL: NRRL 1353895, 24 h, read-out: DIZ; in short: as §1
Micrococcus luteus [2] = assay: Antibacterial activity against Sarcina lutea ATCC 9341 at 50 mg/ml after 24 hrs by agar diffusion test; details: for zone of inhibition at 50000 µg/mL: ATCC 9341, 24 h, read-out: DIZ
In short: (§3)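 Agar diffusion: bacteria grown 24 h at 37 °C on nutrient agar. Wells in the agar are filled with […] of compound solution in DMSO at various concentrations. The diameter of the clear zone around the application point is measured. Bracketed values give the lowest concentration (mg/ml) that produces a zone >11 mm. A first screen is run at 50 mg/ml.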

[3] = system: Mycobacterium tuberculosis; assay: Antimycobacterial activity against Mycobacterium tuberculosis H37Rv after 45 days
In short: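 Canetti proportion method. Compound in DMSO is added to Löwenstein–Jensen egg medium before coagulation (30 min, 85 °C), tested at three levels plus a lower one where needed. Tubes are inoculated with H37Rv at 10⁵ cells/ml and incubated 45 days at 37 °C. Colony counts versus drug-free control give percentage inhibition.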

Bacillus cereus = assay: Antibacterial activity against Bacillus cereus ATCC 11778 at 50 mg/ml after 24 hrs by agar diffusion test; details: for zone of inhibition at 50000 µg/mL: ATCC 11778, 24 h, read-out: DIZ; in short: as §1
Penicillium chrysogenum = assay: Antifungal activity against Penicillium chrysogenum CECT 2802 at 50 mg/ml after 72 hrs by agar diffusion test; details: for zone of inhibition at 50000 µg/mL: CECT 2802, 72 h, read-out: DIZ; in short: as §2
Staphylococcus aureus = assay: Antibacterial activity against Staphylococcus aureus NRRL B 313 at 50 mg/ml after 24 hrs by agar diffusion test; details: for zone of inhibition at 50000 µg/mL: NRRL B 313, 24 h, read-out: DIZ; in short: as §3
Candida tropicalis = assay: Antifungal activity against Candida tropicalis ATCC 20336 at 50 mg/ml after 72 hrs by agar diffusion test; details: for zone of inhibition at 50000 µg/mL: ATCC 20336, 72 h, read-out: DIZ; in short: as §2

Structure (SMILES)	zone of inhibition at 50000 µg/mL (Bacillus mycoides)	diameter of the inhibition zone (DIZ) (Escherichia coli)	zone of inhibition at 50000 µg/mL (Bacillus subtilis)	zone of inhibition at 50000 µg/mL (Acinetobacter johnsonii)	zone of inhibition at 50000 µg/mL (Bacillus)	zone of inhibition at 50000 µg/mL (Micrococcus luteus [1])	MIC [3]	zone of inhibition at 50000 µg/mL (Bacillus cereus)	diameter of the inhibition zone (DIZ) (Bacillus mycoides)	diameter of the inhibition zone (DIZ) (Acinetobacter johnsonii)	diameter of the inhibition zone (DIZ) (Bacillus)	diameter of the inhibition zone (DIZ) (Saccharomyces cerevisiae)	diameter of the inhibition zone (DIZ) (Micrococcus luteus [1])	diameter of the inhibition zone (DIZ) (Priestia megaterium)	diameter of the inhibition zone (DIZ) (Micrococcus luteus [2])	diameter of the inhibition zone (DIZ) (Bacillus cereus)	diameter of the inhibition zone (DIZ) (Penicillium chrysogenum)	diameter of the inhibition zone (DIZ) (Staphylococcus aureus)	diameter of the inhibition zone (DIZ) (Candida tropicalis)	diameter of the inhibition zone (DIZ) (Bacillus subtilis)	further results
CC[C@H](CO)NCc1ccc2ccc3cccc4ccc1c2c34	15 mm	inactive	14 mm	14 mm	30 mm	14 mm	16.5 µM (≈ 5 µg/mL)	14 mm													zone of inhibition at 50000 µg/mL (Saccharomyces cerevisiae): 35 mm; zone of inhibition at 50000 µg/mL (Priestia megaterium): 13 mm; zone of inhibition at 50000 µg/mL (Micrococcus luteus [2]): 13 mm; zone of inhibition at 50000 µg/mL (Penicillium chrysogenum): 14 mm; zone of inhibition at 50000 µg/mL (Staphylococcus aureus): 13 mm; zone of inhibition at 50000 µg/mL (Candida tropicalis): 40 mm
CC[C@H](CO)NC(c1ccccc1)(c1ccccc1)c1ccccc1		inactive	12 mm				> 15.1 µM		inactive	inactive	inactive	inactive	inactive	inactive	inactive	inactive	inactive	inactive	inactive		
CC[C@H](CO)NCc1ccc(-c2ccccc2)cc1	18 mm		18 mm	20 mm	18 mm	17 mm	> 19.6 µM	15 mm													zone of inhibition at 50000 µg/mL (Escherichia coli): 28 mm; zone of inhibition at 50000 µg/mL (Saccharomyces cerevisiae): 18 mm; zone of inhibition at 50000 µg/mL (Priestia megaterium): 19 mm; zone of inhibition at 50000 µg/mL (Micrococcus luteus [2]): 17 mm; zone of inhibition at 50000 µg/mL (Penicillium chrysogenum): 40 mm; zone of inhibition at 50000 µg/mL (Staphylococcus aureus): 20 mm; zone of inhibition at 50000 µg/mL (Candida tropicalis): 18 mm
CC[C@H](CO)N1C(=O)c2cccc3cccc(c23)C1=O		inactive					> 18.6 µM		inactive	inactive	inactive	inactive	inactive	inactive	inactive	inactive		inactive	inactive	inactive	zone of inhibition at 50000 µg/mL (Penicillium chrysogenum): 10 mm
CC[C@H](CO)Nc1ncccn1		inactive					> 29.9 µM	12 mm	inactive	inactive	inactive	inactive	inactive	inactive	inactive		inactive	inactive	inactive	inactive	
CC[C@H](CO)NC(=O)Nc1cccc2ccccc12		inactive					> 19.4 µM		inactive	inactive	inactive	inactive	inactive	inactive	inactive	inactive	inactive	inactive	inactive	inactive	
CC[C@H](CO)NCc1ccccc1O	14 mm	inactive	17 mm	13 mm	11 mm	11 mm	25.6 µM (≈ 5 µg/mL)	14 mm				inactive							inactive		zone of inhibition at 50000 µg/mL (Priestia megaterium): 12 mm; zone of inhibition at 50000 µg/mL (Micrococcus luteus [2]): 12 mm; zone of inhibition at 50000 µg/mL (Penicillium chrysogenum): 12 mm; zone of inhibition at 50000 µg/mL (Staphylococcus aureus): 12 mm
CC[C@H](CO)N(Cc1ccccc1)Cc1ccccc1		inactive		11 mm	11 mm	12 mm	> 18.6 µM	11 mm	inactive			inactive		inactive			inactive			inactive	zone of inhibition at 50000 µg/mL (Micrococcus luteus [2]): 12 mm; zone of inhibition at 50000 µg/mL (Staphylococcus aureus): 11 mm; zone of inhibition at 50000 µg/mL (Candida tropicalis): 10 mm
CC[C@H](CO)/N=C1\C[C@H]2CC[C@]1(C)C2(C)C	11 mm	inactive					> 22.4 µM			inactive	inactive	inactive	inactive		inactive	inactive	inactive	inactive	inactive	inactive	zone of inhibition at 50000 µg/mL (Priestia megaterium): 10 mm
CC[C@H](CO)NC(=O)c1ccncc1		inactive					> 25.7 µM		inactive	inactive	inactive	inactive	inactive	inactive	inactive	inactive	inactive	inactive	inactive	inactive	
CC[C@H](CO)NCc1ccc2ccccc2c1	17 mm		19 mm	17 mm	19 mm	19 mm	> 21.8 µM	14 mm													zone of inhibition at 50000 µg/mL (Escherichia coli): 22 mm; zone of inhibition at 50000 µg/mL (Saccharomyces cerevisiae): 10 mm; zone of inhibition at 50000 µg/mL (Priestia megaterium): 17 mm; zone of inhibition at 50000 µg/mL (Micrococcus luteus [2]): 17 mm; zone of inhibition at 50000 µg/mL (Penicillium chrysogenum): 35 mm; zone of inhibition at 50000 µg/mL (Staphylococcus aureus): 19 mm; zone of inhibition at 50000 µg/mL (Candida tropicalis): 10 mm
CC[C@H](CO)n1cnc2ccccc2c1=O		inactive		14 mm	14 mm		22.9 µM (≈ 5 µg/mL)		inactive			inactive	inactive	inactive	inactive	inactive	inactive	inactive	inactive	inactive	

Source: ChEMBL document CHEMBL1932986, “Synthesis and in vitro antimycobacterial activity of compounds derived from (R)- and (S)-2-amino-1-butanol - The crucial role of the configuration” (Eur J Med Chem, 2012)
